Laboratory results reported in ChEMBL document CHEMBL1124808, “The synthesis and antiallergy activity of 1-(aryloxy)-4-(4-arylpiperazinyl)-2-butanol derivatives” (1990).

Columns and labels:
Type in all cases: functional
Rattus norvegicus [1] = assay: Percent change in volume of foot edema of test compound to that of positive control was determined at a dose of 31.6 mg/kg in rat; -26/-81
Rattus norvegicus [2] = assay: Percent change in volume of foot edema of test compound to that of positive control was determined at a dose of 31.6 mg/kg in rat
Rattus norvegicus [3] = assay: Percent change in volume of foot edema of test compound to that of positive control was determined at a dose of 10 mg/kg in rat
Rattus norvegicus [4] = assay: Percent change in volume of foot edema of test compound to that of positive control was determined at a dose of 10 mg/kg in rat; -67/-72
Cavia porcellus = organism: Cavia porcellus; assay: Dose that protects 50% of guinea pig from collapse was determined in guinea pig anaphylaxis assay; conditions: read-out: PD50
Outline: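 Guinea pigs dosed by gavage (10 mL/kg) with compound in 0.5% Tween 80/water; reference theophylline 100 mg/kg po. At 1–24 h, exposed in chamber to aerosolized 1% (w/v) egg albumin at 10 L air/min for up to 5 min; protected if no collapse within 5 min. PD50 by Litchfield and Wilcoxon.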

Rattus norvegicus [5] = assay: Percent change in volume of foot edema of test compound to that of positive control was determined at a dose of 31.6 mg/kg in rat; -90/-79
Rattus norvegicus [6] = assay: Percent change in volume of foot edema of test compound to that of positive control was determined at a dose of 3.16 mg/kg in rat; -52/-79
Rattus norvegicus [7] = assay: Percent change in volume of foot edema of test compound to that of positive control was determined at a dose of 10 mg/kg in rat; -70/-88
Rattus norvegicus [8] = assay: Percent change in volume of foot edema of test compound to that of positive control was determined at a dose of 31.6 mg/kg in rat; -91/-83
Rattus norvegicus [9] = assay: Oral Antiallergic activity in the passive foot anaphylaxis (PFA) assay of various amines at the dose of 3.16 mg/kg; -42/-78
Rattus norvegicus [10] = assay: Percent change in volume of foot edema of test compound to that of positive control was determined at a dose of 31.6 mg/kg in rat; -88/-83
Rattus norvegicus [11] = assay: Percent change in volume of foot edema of test compound to that of positive control was determined at a dose of 10 mg/kg in rat; -72/-83
Rattus norvegicus [12] = assay: Percent change in volume of foot edema of test compound to that of positive control was determined at a dose of 3.16 mg/kg in rat; -32/-93
Rattus norvegicus [13] = assay: Percent change in volume of foot edema of test compound to that of positive control was determined at a dose of 31.6 mg/kg in rat; -24/-58
Rattus norvegicus [14] = assay: Percent change in volume of foot edema of test compound to that of positive control was determined at a dose of 31.6 mg/kg in rat; -70/-84
Rattus norvegicus [15] = assay: Percent change in volume of foot edema of test compound to that of positive control was determined at a dose of 10 mg/kg in rat; -39/-78
Rattus norvegicus [16] = assay: Percent change in volume of foot edema of test compound to that of positive control was determined at a dose of 10 mg/kg in rat; -50/-62
Rattus norvegicus [17] = assay: Percent change in volume of foot edema of test compound to that of positive control was determined at a dose of 3.16 mg/kg in rat; +22/-62
Rattus norvegicus [18] = assay: Percent change in volume of foot edema of test compound to that of positive control was determined at a dose of 31.6 mg/kg in rat; […]/-78
Rattus norvegicus [19] = assay: Percent change in volume of foot edema of test compound to that of positive control was determined at a dose of 10 mg/kg in rat; -25/-44
Rattus norvegicus [20] = assay: Percent change in volume of foot edema of test compound to that of positive control was determined at a dose of 31.6 mg/kg in rat; -49/-44
Rattus norvegicus [21] = assay: Percent change in volume of foot edema of test compound to that of positive control was determined at a dose of 3.16 mg/kg in rat; -13/-68
Rattus norvegicus [22] = assay: Percent change in volume of foot edema of test compound to that of positive control was determined at a dose of 31.6 mg/kg in rat; -78/-78
Rattus norvegicus [23] = assay: Percent change in volume of foot edema of test compound to that of positive control was determined at a dose of 10 mg/kg in rat; -48/-68
Rattus norvegicus [24] = assay: Percent change in volume of foot edema of test compound to that of positive control was determined at a dose of 10 mg/kg in rat; -5/-59
Rattus norvegicus [25] = assay: Percent change in volume of foot edema of test compound to that of positive control was determined at a dose of 31.6 mg/kg in rat; -54/-67
Rattus norvegicus [26] = assay: Percent change in volume of foot edema of test compound to that of positive control was determined at a dose of 10 mg/kg in rat; -41/-59
Rattus norvegicus [27] = assay: Percent change in volume of foot edema of test compound to that of positive control was determined at a dose of 31.6 mg/kg in rat; -74/-67
Rattus norvegicus [28] = assay: Percent change in volume of foot edema of test compound to that of positive control was determined at a dose of 31.6 mg/kg in rat; -29/-47
Rattus norvegicus [29] = assay: Percent change in volume of foot edema of test compound to that of positive control was determined at a dose of 31.6 mg/kg in rat; -73/-65
Rattus norvegicus [30] = assay: Percent change in volume of foot edema of test compound to that of positive control was determined at a dose of 10 mg/kg in rat; -43/-81

`O=C(O)C(=O)O.OC(CCN1CCCCC1)COc1ccccc1` (centres undefined) was tested. Which PFA (Rattus norvegicus [1]) did it give?
Its PFA is -26.

How did the PFA (Rattus norvegicus [2]) turn out when `Cl.Cl.O=[N+]([O-])c1ccc(OCC(O)CCN2CCN(c3ccccc3)CC2)cc1` (centres undefined) was run?
The PFA was -92.

And the PFA (Rattus norvegicus [3])?
Its PFA is -28.

What does the source list for `Cl.Cl.OC(CCN1CCN(c2ccccn2)CC1)COc1ccc(F)cc1` (centres undefined)?
PFA (Rattus norvegicus [4]): -67; ED50 (Cavia porcellus): 13.9 mg/kg; PFA (Rattus norvegicus [5]): -90; PFA (Rattus norvegicus [6]): -52

For `COc1ccc(N2CCN(CCC(O)COc3ccc(F)cc3)CC2)cc1.Cl` (centres undefined), which ED50 (Cavia porcellus) is on record?
The ED50 was over 178 mg/kg.

And the PFA (Rattus norvegicus [7])?
The PFA was -70.

What about the PFA (Rattus norvegicus [8]) of the same compound?
The PFA was -91.

And the PFA (Rattus norvegicus [9])?
Its PFA is -42.

Which results are given for `Cl.OC(CCN1CCN(c2ccc(F)cc2)CC1)COc1ccc(F)cc1` (centres undefined)?
ED50 (Cavia porcellus): 3.06 mg/kg; PFA (Rattus norvegicus [10]): -88; PFA (Rattus norvegicus [11]): -72; PFA (Rattus norvegicus [12]): -32

`CN1CCN(CCC(O)COc2ccccc2)CC1.O=C(O)/C=C\C(=O)O` (centres undefined) was tested. Which PFA (Rattus norvegicus [13]) did it give?
The PFA was -24.

What does the source list for `O=C(O)/C=C\C(=O)O.O=C(O)/C=C\C(=O)O.OC(CCN1CCN(c2ccccn2)CC1)COc1ccccc1` (centres undefined)?
PFA (Rattus norvegicus [14]): -70; PFA (Rattus norvegicus [15]): -39

For `Cc1cc(Cl)ccc1OCC(O)CCN1CCN(c2ccccc2)CC1.Cl.Cl` (centres undefined), which PFA (Rattus norvegicus [16]) is on record?
The PFA was -50.

And the PFA (Rattus norvegicus [17])?
Its PFA is 22.

And the PFA (Rattus norvegicus [18])?
The PFA was -69.

`Cl.Cl.OC(CCN1CCN(c2ccccc2)CC1)COc1ccc(Cl)c(Cl)c1` (centres undefined) was tested. Which PFA (Rattus norvegicus [19]) did it give?
The PFA was -25.

What about the PFA (Rattus norvegicus [20]) of the same compound?
Its PFA is -49.

`Cl.Cl.OC(CCN1CCN(c2ccccn2)CC1)COc1ccc(Cl)cc1` (centres undefined) was tested. Which PFA (Rattus norvegicus [21]) did it give?
Its PFA is -13.

And the ED50 (Cavia porcellus)?
The ED50 was 10.2 mg/kg.

What about the PFA (Rattus norvegicus [22]) of the same compound?
Its PFA is -78.

And the PFA (Rattus norvegicus [23])?
Its PFA is -48.

`Cl.Cl.OC(CCN1CCN(c2ccc(Cl)cc2)CC1)COc1ccc(Cl)cc1` (centres undefined) was tested. Which PFA (Rattus norvegicus [24]) did it give?
The PFA was -5.

And the PFA (Rattus norvegicus [25])?
The PFA was -54.

How did the PFA (Rattus norvegicus [26]) turn out when `Cc1cc(OCC(O)CCN2CCN(c3ccc(F)cc3)CC2)ccc1Cl.Cl.Cl` (centres undefined) was run?
Its PFA is -41.

What about the PFA (Rattus norvegicus [27]) of the same compound?
The PFA was -74.

Which PFA (Rattus norvegicus [28]) does the source give for `OC(CCN1CCC(c2ccccc2)CC1)COc1ccccc1` (centres undefined) here?
The PFA was -29.

Which results are given for `OC(CCN1CCN(c2ccccc2)CC1)COc1ccc(F)cc1` (centres undefined)?
PFA (Rattus norvegicus [29]): -73; PFA (Rattus norvegicus [30]): -43
